Experiment [1] has as its target T1, Thioredoxin reductase (Homo sapiens, UniProt Q16881+Q9NNW7+Q86VQ6). Put plainly: Inhibitory concentration at 50% inhibition. It is filed as protein assay. In outline:
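Tight-binding hTrxR inhibition. Human placental TrxR (~2 nM) in 100 mM potassium phosphate, 2 mM EDTA, pH 7.4, reduced with 200 μM NADPH, then preincubated with varying inhibitor for 5 min at 25 °C (footnote says 2 min). Activity started with 3 mM DTNB and read as A412 increase. IC50 taken from dose-response curves.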

Experiment [2] deals with T1, Thioredoxin reductase. Put plainly: Inhibitory concentration used to inhibit the enzyme competitively with the substrate. In kind it is protein assay. Summed up:
(§1)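 Reversible competitive component. About 2 nM placental hTrxR with DTNB 50 μM–1 mM and a single inhibitor concentration (10 nM–1 μM) in phosphate/EDTA buffer, pH 7.4. Started with 200 μM NADPH at 25 °C, TNB formation read at 412 nm. Km' compared with Km without inhibitor; Ki = Km[I]/(Km' − Km).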

Experiment [3] has as its target Glutathione reductase, mitochondrial (Homo sapiens) (UniProt P00390). Put plainly: Percent inhibition of the glutathione reductase after 2 min incubation at 10 uM inhibitory concentration. In outline:
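Human glutathione reductase in 47 mM potassium phosphate, 1 mM EDTA, 200 mM KCl, pH 6.9, 100 μM NADPH. Enzyme preincubated 2 min with 10 μM compound in the assay mixture, then started with 1 mM GSSG at 25 °C. NADPH consumption followed as A340 decrease; percent inhibition versus uninhibited enzyme.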

In experiment [4] the target is T1, Thioredoxin reductase. Put plainly: Michaelis-Menten constant (Km') for DTNB (5,5'-dithiobis(2-nitrobenzoate) in the presence of the compound. It is filed as protein assay. Summed up: as §1
In experiment [5] the target is T1, Thioredoxin reductase. As to the kind of experiment: Inhibitory concentration for Km'. It is filed as protein assay. In outline: as §1
Another experiment deals with HNO 97 cell line. As to the kind of experiment: 50% Growth inhibition on HNO97 head and neck squamous carcinoma cell lines. It is filed as functional, cell-based. In outline:
(§2)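 BrdU incorporation proliferation assay. 7×10^3 cells/well in RPMI 1640 with 10% FCS, 8 replicas. Compound added 24 h after seeding at 1, 5, 10 or 20 μM, either once or three times at 24 h intervals; 67 h total incubation. BrdU (100 μM final) added 48 h after first addition. Absorbance expressed relative to untreated controls (100%). IC50 ± SD from ≥2 independent experiments.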

The next experiment deals with HNO199 cell line. Put plainly: 50% Growth inhibition on HNO199 head and neck squamous carcinoma cell lines. It is filed as functional, cell-based. Summed up: as §2
The subject of another experiment is NCH89. As to the kind of experiment: 50% Growth inhibition on NCH89 glioma cell lines. In kind it is functional, cell-based. In outline: as §2
The test system of the next experiment is NCH37. As to the kind of experiment: 50% Growth inhibition on NCH37 glioma cell lines.
In another experiment the test system is NCH82. As to the kind of experiment: 50% Growth inhibition on NCH82 glioma cell lines.
Experiment [6] addresses Glutathione reductase, mitochondrial (Homo sapiens) (UniProt P00390). Put plainly: Percent GR activity after exposure to 10 uM for 67 hr. Summed up: (§3)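 NCH37 glioblastoma cells in RPMI 1640 with 10% FCS at 37 °C, 5% CO2, given compound once or as doses at 0, 24 and 48 h. Sampled at 30, 90, 270 min or 67 h. Intact cells washed in PBS and sonicated; cleared lysate assayed. TrxR used 100 μM E. coli thioredoxin, with NADPH oxidase background subtracted. GR used the GSSG/NADPH A340 assay. mU/10^6 cells given as % of untreated controls, mean of three experiments.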

The target is the same in experiment [7]. As to the kind of experiment: Percent GR activity after exposure to 1 uM for 270 min. Summed up: as §3
Experiment [8] has the same target. As to the kind of experiment: Percent GR activity after exposure to 1 uM for 30 min. In outline: as §3
Experiment [9] has the same target. As to the kind of experiment: Percent GR activity after exposure to 1 uM for 67 hr. Summed up:
as §3

Experiment [10] has the same target. As to the kind of experiment: Percent GR activity after exposure to 1 uM for 90 min. Summed up:
as §3

Experiment [11] has the same target. As to the kind of experiment: Percent GR activity after exposure to 3x1 uM concentration at regular intervals of 0,24,48 hours for the period of 67 hours. In outline: as §3
Experiment [12] has the same target. Put plainly: Percent GR activity after exposure to 3x10 uM concentration at regular intervals of 0,24,48 hours for the period of 67 hours. In outline:
as §3

The target is the same in experiment [13]. Put plainly: Percent GR activity after exposure to 3x5 uM concentration at regular intervals of 0,24,48 hours for the period of 67 hours. Summed up:
as §3

For experiment [14] the target is unchanged. Put plainly: Percent GR activity after exposure to 5 uM for 67 hr. In outline: as §3
Experiment [15] addresses T1, Thioredoxin reductase. As to the kind of experiment: Percent TrxR activity after exposure to 3x1 uM concentration at regular intervals of 0,24,48 hours for the period of 67 hours. In kind it is functional. Summed up: as §3
For experiment [16], the target named is T1, Thioredoxin reductase. As to the kind of experiment: Percent TrxR activity after exposure to 3x10 uM concentration at regular intervals of 0,24,48 hours for the period of 67 hours. It is filed as functional. In outline:
as §3

The target in experiment [17] is T1, Thioredoxin reductase. Put plainly: Percent TrxR activity after exposure to 3x5 uM concentration at regular intervals of 0,24,48 hours for the period of 67 hours. It is filed as functional. Summed up: as §3
In experiment [18] the target is T1, Thioredoxin reductase. As to the kind of experiment: Percent TrxR activity after exposure to 5 uM for 30 mins. It is filed as functional. Summed up: as §3
In experiment [19] the target is T1, Thioredoxin reductase. As to the kind of experiment: Percent TrxR activity after exposure to 5 uM for 67 hr. In kind it is functional. In outline:
as §3

For experiment [20], the target named is T1, Thioredoxin reductase. Put plainly: Percent TrxR activity after exposure to 10 uM for 67 hrs. It is filed as functional. In outline: as §3
Experiment [21] concerns the target T1, Thioredoxin reductase. Put plainly: Percent TrxR activity after exposure to 1 uM for 270 mins. In kind it is functional. In outline:
as §3

Experiment [22] addresses T1, Thioredoxin reductase. As to the kind of experiment: Percent TrxR activity after exposure to 1 uM for 67h. In kind it is functional. Summed up:
as §3

Experiment [23] has as its target T1, Thioredoxin reductase. As to the kind of experiment: Percent TrxR activity after exposure to 1 uM for 90 mins. In kind it is functional. In outline: as §3
Experiment [24] deals with T1, Thioredoxin reductase. Put plainly: Percent TrxR activity after exposure to 1 uM for 30 mins. It is filed as functional. In outline: as §3

One may read the IC50 as the concentration that gives 50% inhibition. By Ki is commonly meant a measure of affinity in units of concentration, obtained from inhibition or displacement. A higher Ki goes with lower affinity. What is called inhibition is the relative decrease from the control value, in per cent. Read a low inhibition as little suppression.

Sequence of Glutathione reductase, mitochondrial (Homo sapiens) (P00390 whole entry): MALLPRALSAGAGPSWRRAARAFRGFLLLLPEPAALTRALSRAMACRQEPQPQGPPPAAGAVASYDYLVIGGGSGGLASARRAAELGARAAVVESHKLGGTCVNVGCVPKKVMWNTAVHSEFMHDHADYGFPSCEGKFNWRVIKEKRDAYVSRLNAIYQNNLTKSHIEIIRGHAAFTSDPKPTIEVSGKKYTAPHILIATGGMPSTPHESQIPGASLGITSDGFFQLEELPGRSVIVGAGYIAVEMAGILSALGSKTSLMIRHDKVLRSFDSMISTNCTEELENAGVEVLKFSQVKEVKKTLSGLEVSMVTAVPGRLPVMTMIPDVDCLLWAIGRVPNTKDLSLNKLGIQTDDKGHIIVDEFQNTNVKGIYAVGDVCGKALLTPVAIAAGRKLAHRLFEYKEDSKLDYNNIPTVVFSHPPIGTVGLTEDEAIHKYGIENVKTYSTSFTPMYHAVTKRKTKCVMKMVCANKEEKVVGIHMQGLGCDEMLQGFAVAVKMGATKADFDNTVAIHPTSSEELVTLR
T1 sequence (Q86VQ6 whole entry, looked up, chain 1 of 3): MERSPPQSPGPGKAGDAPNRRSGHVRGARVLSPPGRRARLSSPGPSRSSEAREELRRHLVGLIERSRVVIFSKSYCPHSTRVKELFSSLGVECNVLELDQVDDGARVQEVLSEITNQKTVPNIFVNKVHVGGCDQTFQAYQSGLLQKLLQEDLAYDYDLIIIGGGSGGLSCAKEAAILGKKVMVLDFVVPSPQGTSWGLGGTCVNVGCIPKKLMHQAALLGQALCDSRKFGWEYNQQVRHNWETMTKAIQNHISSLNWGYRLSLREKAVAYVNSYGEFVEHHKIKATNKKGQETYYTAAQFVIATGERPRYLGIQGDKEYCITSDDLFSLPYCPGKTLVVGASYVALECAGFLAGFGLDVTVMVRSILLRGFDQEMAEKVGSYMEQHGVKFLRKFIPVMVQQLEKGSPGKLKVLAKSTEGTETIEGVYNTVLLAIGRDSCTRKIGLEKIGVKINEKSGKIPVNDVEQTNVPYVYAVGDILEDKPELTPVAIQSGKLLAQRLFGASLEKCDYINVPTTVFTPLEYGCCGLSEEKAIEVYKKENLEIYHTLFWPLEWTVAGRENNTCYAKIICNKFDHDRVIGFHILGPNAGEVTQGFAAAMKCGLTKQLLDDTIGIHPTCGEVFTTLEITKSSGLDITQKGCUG
T1 sequence (Q9NNW7 whole entry, looked up, chain 2 of 3): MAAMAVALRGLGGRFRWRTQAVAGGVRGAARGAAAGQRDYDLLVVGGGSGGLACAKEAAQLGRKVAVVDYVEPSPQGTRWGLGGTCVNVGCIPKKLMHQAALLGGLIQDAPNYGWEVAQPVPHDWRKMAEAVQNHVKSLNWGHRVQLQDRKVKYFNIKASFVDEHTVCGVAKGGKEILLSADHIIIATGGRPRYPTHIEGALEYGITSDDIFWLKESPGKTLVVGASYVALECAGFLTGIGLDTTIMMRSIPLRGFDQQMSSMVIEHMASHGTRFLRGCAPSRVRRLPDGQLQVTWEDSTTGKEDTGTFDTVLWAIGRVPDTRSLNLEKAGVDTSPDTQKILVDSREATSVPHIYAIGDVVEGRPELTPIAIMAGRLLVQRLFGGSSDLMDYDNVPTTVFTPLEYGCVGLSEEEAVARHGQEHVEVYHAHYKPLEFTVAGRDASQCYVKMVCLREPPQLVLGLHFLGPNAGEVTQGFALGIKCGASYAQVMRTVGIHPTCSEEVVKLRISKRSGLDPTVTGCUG
T1 sequence (Q16881 whole entry, looked up, chain 3 of 3): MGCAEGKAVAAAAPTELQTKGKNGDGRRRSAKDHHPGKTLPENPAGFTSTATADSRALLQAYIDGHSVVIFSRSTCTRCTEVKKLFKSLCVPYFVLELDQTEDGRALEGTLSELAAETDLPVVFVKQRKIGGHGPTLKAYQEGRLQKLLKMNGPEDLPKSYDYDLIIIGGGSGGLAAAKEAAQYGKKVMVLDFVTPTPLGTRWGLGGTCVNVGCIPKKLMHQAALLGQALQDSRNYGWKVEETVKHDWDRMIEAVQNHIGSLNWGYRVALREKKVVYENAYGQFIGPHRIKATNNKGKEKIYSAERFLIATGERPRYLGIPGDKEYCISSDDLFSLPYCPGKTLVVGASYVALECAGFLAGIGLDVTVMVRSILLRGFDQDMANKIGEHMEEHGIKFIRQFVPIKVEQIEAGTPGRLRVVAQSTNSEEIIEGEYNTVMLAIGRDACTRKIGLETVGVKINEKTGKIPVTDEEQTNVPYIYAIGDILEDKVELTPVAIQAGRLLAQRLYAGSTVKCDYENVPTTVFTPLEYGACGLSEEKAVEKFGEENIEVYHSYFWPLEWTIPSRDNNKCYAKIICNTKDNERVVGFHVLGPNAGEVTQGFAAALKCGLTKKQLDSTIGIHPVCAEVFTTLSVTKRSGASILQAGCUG

As to “2-Mercaptoimidazole Bis[(4'-chloro-2,2':6',2''-terpyridine)platinum (II)] Trinitrate [listing 1 of 2 here]”, the IC50 on Thioredoxin reductase [1] was determined as 3 nM. Affinity at Thioredoxin reductase [2] was put at a Ki of 11 nM.

For the substance “2-Mercaptoimidazole Bis[(4'-chloro-2,2':6',2''-terpyridine)platinum (II)] Trinitrate [listing 2 of 2 here]”, in experiment [3], the inhibition was determined as 20%. Besides, on Thioredoxin reductase [4], the Km' is 1010 µM. This substance had a [I] for Km' on Thioredoxin reductase [5] of 0.1 µM.

On to “2-Mercaptopyridine (4'-chloro-2,2':6',2''-terpyridine)platinum (II) Nitrate [listing 1 of 2 here]”, for which 6 nM corresponded to half-maximal inhibition against Thioredoxin reductase [1] (IC50). The same substance came in with a Ki at Thioredoxin reductase [2] of 7 nM.

For “2-Mercaptopyridine (4'-chloro-2,2':6',2''-terpyridine)platinum (II) Nitrate [listing 2 of 2 here]”, the inhibition in experiment [3] stood at 47%. The Km' at Thioredoxin reductase [4] is 247 µM. Also, the [I] for Km' at Thioredoxin reductase [5] stood at 0.01 µM.

“2-Mercaptopyrimidine (4'-chloro-2,2':6',2''-terpyridine)platinum (II) Nitrate [listing 1 of 2 here]” registered an IC50 at Thioredoxin reductase [1] of 7 nM. The same substance registered a Ki at Thioredoxin reductase [2] of 17 nM.

In experiment [3], “2-Mercaptopyrimidine (4'-chloro-2,2':6',2''-terpyridine)platinum (II) Nitrate [listing 2 of 2 here]” had an inhibition of 66%. The Km' at Thioredoxin reductase [4] was 715 µM. The same substance registered a [I] for Km' on Thioredoxin reductase [5] of 0.1 µM.

As to “4-Mercaptoethanol-(2,2':6',2''-terpyridine)platinum (II) Nitrate [listing 1 of 2 here]”, the IC50 against Thioredoxin reductase [1] turned out to be 35 nM. Also, the Ki at Thioredoxin reductase [2] was determined as 348 nM.

Regarding “4-Mercaptoethanol-(2,2':6',2''-terpyridine)platinum (II) Nitrate [listing 2 of 2 here]”, in experiment [3], the inhibition was determined as 7%. The Km' on Thioredoxin reductase [4] amounted to 399 µM. The same substance returned a [I] for Km' at Thioredoxin reductase [5] of 1 µM.

As for “4-Mercaptoethanol-(2,2':6',4'-chloro,2''-terpyridine)platinum (II) Nitrate [listing 1 of 2 here]”, the IC50 on Thioredoxin reductase [1] turned out to be 30 nM. At Thioredoxin reductase [2], this substance came in with a Ki of 22 nM.

For “4-Mercaptoethanol-(2,2':6',4'-chloro,2''-terpyridine)platinum (II) Nitrate [listing 2 of 2 here]”, the inhibition in experiment [3] turned out to be 55%. Also, the Km' on Thioredoxin reductase [4] was 4740 µM. At Thioredoxin reductase [5], this substance returned a [I] for Km' of 1 µM.

Turning to “4-Mercaptopyridine (4'-chloro-2,2':6',2''-terpyridine)platinum (II) Nitrate [listing 1 of 2 here]”, the IC50 in the experiment with HNO 97 cell line was 5.5 µM; in the experiment on HNO199 cell line it was 9.2 µM; in the experiment with NCH89, 2500 nM; on Thioredoxin reductase [1] it was 4 nM; with NCH37 it was 10.5 µM; in the experiment with NCH82 it was 7.4 µM. In addition, at Thioredoxin reductase [2], the affinity corresponds to a Ki of 5 nM.

With “4-Mercaptopyridine (4'-chloro-2,2':6',2''-terpyridine)platinum (II) Nitrate [listing 2 of 2 here]”, the Activity stood at 260% in experiment [6]; 110% in experiment [7]; 90% in experiment [8]; 220% in experiment [9]; 90% in experiment [10]; 180% in experiment [11]. In addition, the Activity in experiment [12] was found to be 180%; in experiment [13], 220%; in [14], 200%; at Thioredoxin reductase [15] it was 110%; at Thioredoxin reductase [16], 5%; on Thioredoxin reductase [17], 60%. The Activity was determined as 30% on Thioredoxin reductase [18]; 130% on Thioredoxin reductase [19]; 80% at Thioredoxin reductase [20]; 90% at Thioredoxin reductase [21]; 160% on Thioredoxin reductase [22]; 50% on Thioredoxin reductase [23]. Moreover, the Activity on Thioredoxin reductase [24] is 50%. This substance also came in with an inhibition in experiment [3] of 90%. Besides, on Thioredoxin reductase [4], the Km' was 1060 µM. On Thioredoxin reductase [5], this substance yielded a [I] for Km' of 0.05 µM.
